Assay outcomes (PubChem)
Only some compounds are listed: those with a hit (about 3.7% of all), similar ones and a draw of the others.
ROMK mod – human ROMK K+ channel modulation, primary screen. P48048. Tet-inducible ROMK, thallium flux fluorescence; actives lie on both sides. B-score at 10 µM. hit rate 2% among 130,000. AID 1918;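 active = signal ratio slope over the read window, or its plate-corrected B-score, at least 3 SD from the plate mean, either direction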;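 also: B-score of the F/F0 ratio slope over 7 to 12 s after thallium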
Arbovirus anti – antivirals against arbovirus infection | arbovirus infection cell-based antiviral screen | hit rate 0.37% among 200,000 | inhibition, % at 10 µM; in the data active = inhibition above about 30%
PKD1 kinase inh – blocks activity of human protein kinase D1; hit rate 0.056% among 200,000; inhibition, % (concentration not given with the values); PKD1 kinase fluorescence polarization assay; Q15139; AID 797; in the data active = inhibition above about 50%
Mdm2 ligase inh – blocks human Mdm2 ubiquitin ligase activity; hit rate 0.11% among 210,000; cell-based MDM2 ubiquitination luciferase reporter, 2 h; 0 = plate control, 100 = twice control, blank-subtracted; signal enhancement, % at 5 µM; AID 1230;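 active = signal enhancement of 30% or more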;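 also: luminescence tracks abundance of the self-degrading MDM2-luciferase fusion protein; higher signal means inhibition of MDM2 E3 ligase activity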
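Assay system: stable mammalian line carrying autodegrading MDM2–luciferase fusion reporter; Input: 2000 cells in each well; Compound dosing: single-point 5 µM; Schedule: 2 h compound exposure at 37 °C; Signal: SteadyLite luciferase luminescence after 15 min room-temperature reagent incubation; Evaluation: % luminescence enhancement versus blank-corrected plate control mean; Benchmarks: plate controls and plate blanks.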
m-calpain inh – blocks pig calpain II enzyme activity; inhibition, % at 16 µM; hit rate 0.37% among 220,000; AID 1236; purified calpain II, fluorogenic peptide substrate, 30 min;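 active = inhibition above about 50%, limit read from the data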
KCC2 mod – modulates chloride dependent transport by human KCC2. Q9H2X9. KCC2 cells, thallium flux FluoZin-2 fluorescence. B-score of Tl+ flux slope (higher = more flux/activation; lower = inhibition) at 10 µM. hit rate 2.2% among 190,000. AID 1456;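 active = thallium flux slope and its plate-corrected score both differing from the plate sample mean at a set confidence after two filtering rounds, in either direction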;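 also: slope of fluorescence scaled to starting intensity during 10 to 20 s after thallium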
Target sequence (Q9H2X9 whole entry, looked up): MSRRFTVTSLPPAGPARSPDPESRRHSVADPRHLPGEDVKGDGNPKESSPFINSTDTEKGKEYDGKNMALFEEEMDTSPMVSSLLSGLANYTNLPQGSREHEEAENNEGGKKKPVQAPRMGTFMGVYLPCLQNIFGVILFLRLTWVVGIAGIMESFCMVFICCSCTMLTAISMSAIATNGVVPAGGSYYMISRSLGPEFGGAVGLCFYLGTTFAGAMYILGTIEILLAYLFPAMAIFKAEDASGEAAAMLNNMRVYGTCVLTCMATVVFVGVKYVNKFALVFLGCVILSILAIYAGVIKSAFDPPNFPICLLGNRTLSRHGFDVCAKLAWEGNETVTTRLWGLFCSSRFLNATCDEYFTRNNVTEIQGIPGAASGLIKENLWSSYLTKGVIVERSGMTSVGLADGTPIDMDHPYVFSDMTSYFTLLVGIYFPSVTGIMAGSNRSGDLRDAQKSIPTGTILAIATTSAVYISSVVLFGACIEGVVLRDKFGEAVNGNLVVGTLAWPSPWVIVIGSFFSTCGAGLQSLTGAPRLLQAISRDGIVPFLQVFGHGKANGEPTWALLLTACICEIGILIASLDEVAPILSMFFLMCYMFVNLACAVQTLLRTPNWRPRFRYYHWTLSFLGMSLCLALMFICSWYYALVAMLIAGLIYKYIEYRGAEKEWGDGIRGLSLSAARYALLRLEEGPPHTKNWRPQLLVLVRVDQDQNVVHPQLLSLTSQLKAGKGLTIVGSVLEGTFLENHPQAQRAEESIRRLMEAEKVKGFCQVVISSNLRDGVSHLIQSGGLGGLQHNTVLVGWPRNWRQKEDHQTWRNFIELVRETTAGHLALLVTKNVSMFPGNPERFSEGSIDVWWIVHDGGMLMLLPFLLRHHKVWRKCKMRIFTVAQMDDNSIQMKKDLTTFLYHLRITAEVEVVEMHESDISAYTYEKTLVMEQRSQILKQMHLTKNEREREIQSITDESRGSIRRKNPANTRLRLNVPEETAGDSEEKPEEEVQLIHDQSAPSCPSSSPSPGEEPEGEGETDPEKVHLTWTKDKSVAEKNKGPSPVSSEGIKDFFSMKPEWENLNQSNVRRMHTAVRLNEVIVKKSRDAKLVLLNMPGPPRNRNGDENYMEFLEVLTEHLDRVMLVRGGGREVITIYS
KCC2 secondary – confirmation of human KCC2 transport modulators; shares compounds with KCC2 mod; HEK293-KCC2, thallium flux, FluoZin2 fluorescence; active compounds read high; normalised thallium flux (F/F0 slope) at 10 µM; hit rate 15% among 3,700; AID 1713;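 active = thallium flux slope above the same plate's solvent-only control mean plus 3 SD; inconclusive = the two replicate wells disagree; inactive = no significant difference from solvent-only control wells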
KCC2 bumet counter – bumetanide-insensitive thallium flux in KCC2 cells with ouabain, counter-screen; HEK293-KCC2 + bumetanide/ouabain, thallium flux FluoZin2; active compounds read high; hit rate 49% among 3,700; normalized thallium flux at 10 µM; shares compounds with KCC2 mod; AID 1714;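 active = thallium entry rate above the same plate's blocked-transporter control wells by more than 3 SD; inconclusive = the two repeat wells disagree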;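 also: raw slope of fluorescence over initial fluorescence between 10 and 20 s after thallium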
KCC2 secondary2 – KCC2 (human) modulation, second secondary assay. shares compounds with KCC2 mod. HEK293-KCC2, thallium flux FluoZin2 fluorescence; actives lie on both sides; F/F0 rise rate, 10–20 s post-thallium. normalized thallium flux at 10 µM. hit rate 23% among 3,700;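 active = thallium flux slope more than 3 SD above or below the plate's solvent-only control mean, mostly below; inconclusive = the two repeat wells disagreed; inactive = no significant shift from solvent-only controls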;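 also: raw slope with 0.1% DMSO as baseline and bumetanide as block control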
HEK293 Tl flux – parental HEK flux effect, counter-screen; HEK293 parental cells, thallium flux FluoZin2, ouabain; baseline-ratio fluorescence slope, 10–20 s after thallium; shares compounds with KCC2 mod; hit rate 46% among 3,700; thallium flux rate (normalised fluorescence) at 10 µM;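 active = thallium flux rate significantly above the same plate's solvent-only control wells, beyond their mean plus 3 SD; inconclusive = the two replicate wells gave conflicting results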
KCC2 retest ouab – KCC2 (human) modulation, ouabain retest; shares compounds with KCC2 mod; HEK293-KCC2, thallium flux FluoZin2 fluorescence; bidirectional: low = inhibitor, high = activator; raw Tl+ flux slope (below DMSO = inhibition, above = activation) at 10 µM; hit rate 48% among 3,700; AID 1717;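 active = thallium flux slope beyond 3 SD from same-plate DMSO control mean in most replicates, usually higher, sometimes lower; inconclusive = repeat tests gave conflicting results; inactive = no significant difference from controls in most replicates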;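 also: slope of initial-normalized fluorescence between seconds 10 and 20 after thallium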
HEK293 Tl flux2 – parental HEK flux effect, counter-screen 2. shares compounds with KCC2 mod. HEK293 parental, thallium flux FluoZin-2 fluorescence slope. thallium flux slope at 10 µM. hit rate 33% among 3,700;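 active = thallium flux slope above the same plate's solvent-control mean plus 3 SD in both duplicate wells; inconclusive = duplicate wells that disagreed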;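 also: run without ouabain in cells lacking the KCC2 cotransporter; slope of fluorescence scaled to its starting value between 10 and 20 s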
* hit, by the source's call.

What do the screens show for `C=CCn1c(O)c(N=NC(=S)Nc2ccccc2F)c2ccccc21`?
ROMK mod: 0.55; Arbovirus anti: -9; PKD1 kinase inh: -3; Mdm2 ligase inh: 4; m-calpain inh: 5; KCC2 mod: 107*; KCC2 secondary: 0.036*; KCC2 bumet counter: 0.14*; KCC2 secondary2: 0.05*; HEK293 Tl flux: inconclusive; KCC2 retest ouab: 0.089*; HEK293 Tl flux2: 0.028*

What do the screens show for `CC(C)c1ccc(CN2CCN(C(=O)CCl)CC2)cc1`?
ROMK mod: -0.54; Arbovirus anti: 0; PKD1 kinase inh: -4; Mdm2 ligase inh: -18; m-calpain inh: inactive; KCC2 mod: 0.95

Results for Cc1sc2nc(C)n(/N=C/c3ccc(O)cc3O)c(=O)c2c1C ?
ROMK mod: -1.3; Arbovirus anti: 9; PKD1 kinase inh: -8; Mdm2 ligase inh: -14; m-calpain inh: -3; KCC2 mod: 0.51

How did COc1ccc(C/C(C)=N/NC(=S)Nc2ccccc2F)cc1 do in these assays?
ROMK mod: 0.21; Arbovirus anti: -10; PKD1 kinase inh: 1; Mdm2 ligase inh: -7; m-calpain inh: -9; KCC2 mod: 55*; KCC2 secondary: 0.011; KCC2 bumet counter: 0.036*; KCC2 secondary2: 0.04; HEK293 Tl flux: inconclusive; KCC2 retest ouab: 0.039*; HEK293 Tl flux2: inconclusive

What do the screens show for `CC(=O)Nc1ccc(/C=N/NC(=S)NC(C)C)cc1`?
ROMK mod: -0.32; Arbovirus anti: 11; PKD1 kinase inh: -3; Mdm2 ligase inh: 12; m-calpain inh: 23; KCC2 mod: 0.59

Results for Cc1cc(C(=O)NNC(=O)c2ccc(Cl)cc2)no1 ?
ROMK mod: 0.059; Mdm2 ligase inh: 0; m-calpain inh: -11; KCC2 mod: 5.9*; KCC2 secondary: 0.011; KCC2 bumet counter: 0.016*; KCC2 secondary2: 0.037; HEK293 Tl flux: 0.013*; KCC2 retest ouab: 0.027; HEK293 Tl flux2: 0.012*

How did Cc1ccc2sc(NNC(=O)C3COc4ccccc4O3)nc2c1C (stereo unspecified) do in these assays?
ROMK mod: -1.4; Arbovirus anti: -12; PKD1 kinase inh: 7; m-calpain inh: 2; KCC2 mod: 6.5*; KCC2 secondary: 0.008; KCC2 bumet counter: 0.042*; KCC2 secondary2: 0.032; HEK293 Tl flux: 0.017*; KCC2 retest ouab: inconclusive; HEK293 Tl flux2: 0.012*

How did Cc1nc(Cl)c(C(=O)NC(=O)NCc2ccccc2)c(C)c1Cl do in these assays?
ROMK mod: 1.2; Arbovirus anti: -9; PKD1 kinase inh: -1; m-calpain inh: 29; KCC2 mod: -1

Results for Brc1[nH]nc2ccccc12 ?
Arbovirus anti: -1; PKD1 kinase inh: 3; Mdm2 ligase inh: -14; m-calpain inh: -3; KCC2 mod: -1.4

Results for O=C1OCCC1Sc1ncnc2sc3c(c12)CCC3 (stereo unspecified) ?
ROMK mod: 0.009; Arbovirus anti: 1; PKD1 kinase inh: -7; Mdm2 ligase inh: -5; m-calpain inh: 6; KCC2 mod: 3.3*; KCC2 secondary: 0.0055; KCC2 bumet counter: 0.024*; KCC2 secondary2: inconclusive; HEK293 Tl flux: 0.018*; KCC2 retest ouab: inconclusive; HEK293 Tl flux2: 0.018*

Results for CC(=O)OCC1OC(c2ccccc2)C(OC(C)=O)C(OC(C)=O)C1OC(C)=O (stereo unspecified) ?
Arbovirus anti: 12; PKD1 kinase inh: -4; Mdm2 ligase inh: -13; m-calpain inh: 1; KCC2 mod: 4.3*; KCC2 secondary: 0.0064; KCC2 bumet counter: 0.005; KCC2 secondary2: inconclusive; HEK293 Tl flux: 0.0071; KCC2 retest ouab: 0.018; HEK293 Tl flux2: 0.01

What do the screens show for `Cc1ccccc1Nc1nc(=O)c2cc([N+](=O)[O-])ccc2s1`?
Arbovirus anti: 5; PKD1 kinase inh: -12; Mdm2 ligase inh: -5; m-calpain inh: 6; KCC2 mod: 4.2*; KCC2 secondary: 0.0057; KCC2 bumet counter: 0.02*; KCC2 secondary2: 0.036; HEK293 Tl flux: 0.016*; KCC2 retest ouab: 0.031*; HEK293 Tl flux2: 0.016*

What do the screens show for `Cc1ccc(-c2csc3ncnc(SCC(N)=O)c23)cc1`?
ROMK mod: 1.4; Arbovirus anti: 2; PKD1 kinase inh: -8; Mdm2 ligase inh: -4; m-calpain inh: -13; KCC2 mod: 7.9*; KCC2 secondary: 0.018*; KCC2 bumet counter: 0.06*; KCC2 secondary2: 0.038; HEK293 Tl flux: inconclusive; KCC2 retest ouab: 0.05*; HEK293 Tl flux2: inconclusive

Results for COc1ccccc1C(=O)C1CCCN(C(=O)c2cn3cc(Cl)ccc3n2)C1 (stereo unspecified) ?
ROMK mod: 0.89; Arbovirus anti: 1; PKD1 kinase inh: -4; Mdm2 ligase inh: 20; m-calpain inh: -12; KCC2 mod: -0.31

How did CCCn1nnc(NCc2ccc(OCc3cccs3)c(OC)c2)n1 do in these assays?
Arbovirus anti: 4; PKD1 kinase inh: -7; Mdm2 ligase inh: 16; m-calpain inh: -15; KCC2 mod: -2.9*; KCC2 secondary: 0.0069; KCC2 bumet counter: 0.0046; KCC2 secondary2: 0.028; HEK293 Tl flux: 0.0073; KCC2 retest ouab: inconclusive; HEK293 Tl flux2: 0.01

What do the screens show for `Cc1nn(C)cc1C(C)NCc1c(C(=O)N2CCCCCCC2)nc2ccc(Cl)cn12` (stereo unspecified)?
ROMK mod: -0.34; Arbovirus anti: -3; PKD1 kinase inh: 3; Mdm2 ligase inh: 6; m-calpain inh: 6; KCC2 mod: 0.012

How did NC(N)=N/N=C/c1cccc([N+](=O)[O-])c1O do in these assays?
ROMK mod: -0.19; Arbovirus anti: -2; PKD1 kinase inh: -3; Mdm2 ligase inh: -15; m-calpain inh: 24; KCC2 mod: -0.25
